In ChEMBL document CHEMBL1155671, “New circulin macrocyclic polypeptides from Chassalia parvifolia” (J Nat Prod, 2000):
pEC50: −log10 of the molar value. Positions of bridges follow the written chain, without caps; N, C: chain ends. Residues, ends and D or L forms follow the SMILES beside them.

Assays:
Format in all cases: functional, organism-based
[1] = tested on: Human immunodeficiency virus 1; experiment: Antiviral activity against HIV1 RF in human CEM-SS cells assessed as inhibition of virus-induced cytopathic effect by XTT assay; conditions: Human immunodeficiency virus 1, RF
Method in brief: (§1)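 Peptide samples dissolved in 100% DMSO or H2O-DMSO (3:1), then diluted to test concentrations. Tested in an in vitro XTT tetrazolium-based cell assay for protection against the cytopathic effects of productive HIV-1 infection. EC50 is the concentration giving 50% protection, determined separately for each virus strain and target cell line pairing.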

[2] = tested on: Human immunodeficiency virus 1; experiment: Antiviral activity against HIV1 214 in human CEM-SS cells assessed as inhibition of virus-induced cytopathic effect by XTT assay; conditions: Human immunodeficiency virus 1, CEM-SS; method in brief: as §1
[3] = tested on: Human immunodeficiency virus 1; experiment: Antiviral activity against HIV1 205 in human CEM-SS cells assessed as inhibition of virus-induced cytopathic effect by XTT assay; conditions: Human immunodeficiency virus 1, CEM-SS; method in brief: as §1
[4] = tested on: Human immunodeficiency virus 1; experiment: Antiviral activity against HIV1 G in human CEM-SS cells assessed as inhibition of virus-induced cytopathic effect by XTT assay; conditions: Human immunodeficiency virus 1, CEM-SS; method in brief: as §1
[5] = tested on: Human immunodeficiency virus 1; experiment: Antiviral activity against HIV1 SK1 in human CEM-SS cells assessed as inhibition of virus-induced cytopathic effect by XTT assay; conditions: Human immunodeficiency virus 1, CEM-SS; method in brief: as §1
[6] = tested on: Human immunodeficiency virus 1; experiment: Antiviral activity against HIV1 N119 in human CEM-SS cells assessed as inhibition of virus-induced cytopathic effect by XTT assay; conditions: Human immunodeficiency virus 1, CEM-SS; method in brief: as §1
[7] = tested on: Human immunodeficiency virus 1; experiment: Antiviral activity against HIV1 A17 in human MT2 cells assessed as inhibition of virus-induced cytopathic effect by XTT assay; conditions: Human immunodeficiency virus 1, A17, MT2; method in brief: as §1
[8] = tested on: Human immunodeficiency virus 1; experiment: Antiviral activity against HIV1 G9106 in human MT2 cells assessed as inhibition of virus-induced cytopathic effect by XTT assay; conditions: Human immunodeficiency virus 1, G9106, MT2; method in brief: as §1
[9] = tested on: Human immunodeficiency virus 1; experiment: Antiviral activity against HIV1 H1122 in human MT2 cells assessed as inhibition of virus-induced cytopathic effect by XTT assay; conditions: Human immunodeficiency virus 1, MT2; method in brief: as §1
[10] = tested on: Human immunodeficiency virus 1; experiment: Antiviral activity against HIV1 3B in human MT2 cells assessed as inhibition of virus-induced cytopathic effect by XTT assay; conditions: Human immunodeficiency virus 1, 3B; method in brief: as §1
[11] = tested on: Human immunodeficiency virus 1; experiment: Antiviral activity against HIV1 3B in human CEM-SS cells assessed as inhibition of virus-induced cytopathic effect by XTT assay; conditions: Human immunodeficiency virus 1, 3B; method in brief: as §1

| SMILES | pEC50 [1] | pEC50 [2] | pEC50 [3] | pEC50 [4] | pEC50 [5] | pEC50 [6] | pEC50 [7] | pEC50 [8] | pEC50 [9] | pEC50 [10] | pEC50 [11] |
| --- | --- | --- | --- | --- | --- | --- | --- | --- | --- | --- | --- |
| CC[C@H](C)[C@@H]1NC(=O)[C@H](C)NC(=O)[C@H](C)NC(=O)[C@H](CO)NC(=O)[C@H]([C@@H](C)CC)NC(=O)[C@@H]2CSSC[C@@H]3NC(=O)[C@H](C(C)C)NC(=O)[C@H](CCCCN)NC(=O)[C@H](CC(N)=O)NC(=O)[C@H](CCCCN)NC(=O)[C@@H]4CSSC[C@H](NC(=O)[C@H](CO)NC(=O)[C@H](CCC(=O)O)NC(=O)CNC(=O)[C@H](CSSC[C@H](NC(=O)CNC1=O)C(=O)N[C@@H](CO)C(=O)N4)NC(=O)[C@@H]1CCCN1C(=O)[C@H]([C@@H](C)CC)NC(=O)[C@H](C)NC(=O)[C@H](CCCNC(=N)N)NC(=O)[C@H](Cc1ccc(O)cc1)NC3=O)C(=O)N[C@@H](C(C)C)C(=O)N[C@@H](Cc1c[nH]c3ccccc13)C(=O)N[C@@H]([C@@H](C)CC)C(=O)N1CCC[C@H]1C(=O)N2 [CIRCULIN F] (cyclo(AAIGCSCKNKVCYRAIPCGESCVWIPCIS); disulfide 5-18, 7-22, 12-27) | 7.30 | 7.30 | 7.30 | 7.30 | 7.30 | 7.30 | 7.30 | 7.30 | 7.30 | 7.30 |  |
| CC[C@H](C)[C@@H]1NC(=O)[C@H](CCCCN)NC(=O)[C@H](CC(=O)O)NC(=O)[C@H](Cc2cnc[nH]2)NC(=O)[C@H](Cc2ccc(O)cc2)NC(=O)[C@@H]2CSSC[C@@H]3NC(=O)[C@@H]4CCCN4C(=O)[C@H]([C@@H](C)CC)NC(=O)[C@H](Cc4c[nH]c5ccccc45)NC(=O)[C@H](C(C)C)NC(=O)[C@@H]4CSSC[C@H](NC(=O)[C@H](CCCCN)NC(=O)[C@H](CSSC[C@H](NC(=O)[C@@H]5CCCN5C1=O)C(=O)NCC(=O)N[C@@H](CCC(=O)O)C(=O)N[C@@H](CO)C(=O)N4)NC(=O)[C@H](CC(N)=O)NC(=O)[C@H](Cc1ccccc1)NC(=O)[C@H](C(C)C)NC(=O)[C@H](CO)NC(=O)[C@H]([C@@H](C)O)NC(=O)[C@H](CC(C)C)NC3=O)C(=O)N[C@@H](CCC(=O)O)C(=O)N[C@@H](CC(N)=O)C(=O)N[C@@H](CCCCN)C(=O)N[C@@H](C(C)C)C(=O)N2 [CIRCULIN E] (cyclo(CENKVCYHDKIPCGESCVWIPCLTSVFNCK); disulfide 1-17, 6-22, 13-29) | 7.30 | 7.30 | 7.30 | 7.30 | 7.30 | 7.30 | 7.30 | 7.30 | 7.30 | 7.30 |  |
| CC[C@H](C)[C@@H]1NC(=O)[C@@H]2CSSC[C@@H]3NC(=O)[C@H](C(C)C)NC(=O)[C@H](CCCCN)NC(=O)[C@H](CO)NC(=O)[C@H](CCCCN)NC(=O)[C@@H]4CSSC[C@H](NC(=O)[C@H](CO)NC(=O)[C@H](CCC(=O)O)NC(=O)CNC(=O)[C@H](CSSC[C@H](NC(=O)CNC(=O)[C@H](C)NC(=O)[C@H](C(C)C)NC(=O)[C@H](CO)NC(=O)[C@H]([C@@H](C)O)NC1=O)C(=O)N[C@@H](CO)C(=O)N4)NC(=O)[C@@H]1CCCN1C(=O)[C@H]([C@@H](C)CC)NC(=O)CNC(=O)[C@H](CC(N)=O)NC(=O)[C@H](CCCNC(=N)N)NC(=O)[C@H](Cc1ccc(O)cc1)NC3=O)C(=O)N[C@@H](C(C)C)C(=O)N[C@@H](Cc1ccccc1)C(=O)N[C@@H]([C@@H](C)CC)C(=O)N1CCC[C@H]1C(=O)N2 [CIRCULIN C] (cyclo(AGCSCKSKVCYRNGIPCGESCVFIPCITSV); disulfide 3-17, 5-21, 10-26) | 6.78 | 6.67 | 6.81 | 6.95 | 7.29 | 6.62 | 6.61 | 7.17 | 7.32 | 6.70 | 7.14 |
